ABCG2 block = human ABCG2 inhibition, ABCB1 as counter-screen | IgMXP3 cells, JC-1 efflux, flow cytometry | inhibition, % at 6.6 µM | 190,000 compounds, 0.1% hits | AID 1325;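 active means inhibition above 80%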;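 further: 0% = DMSO and 100% = nicardipine control wells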
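System: two drug-resistant human cell lines, ABCG2 and ABCB1; controls: nicardipine high and DMSO low controls; times: 10 min exposure at 25 °C with rotation, no wash; detection: flow cytometry of retained JC-1 fluorescence; read-out basis: percent efflux inhibition, scaled nicardipine 100% to DMSO 0%; doses: one concentration, 6.6 µM final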
Rad51 HR inh = Rad51 (human) homologous recombination inhibition | Q06609 | hRad51 DNA strand exchange, fluorescence dequenching | inhibition, % at 10 µM | 200,000 compounds, 0.085% hits | AID 1385;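 active means inhibition above 40% at the single screening dose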;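 further: 0% = DMSO control wells and 100% = blanks with heterologous ssDNA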
Target sequence (Q06609 whole entry, looked up): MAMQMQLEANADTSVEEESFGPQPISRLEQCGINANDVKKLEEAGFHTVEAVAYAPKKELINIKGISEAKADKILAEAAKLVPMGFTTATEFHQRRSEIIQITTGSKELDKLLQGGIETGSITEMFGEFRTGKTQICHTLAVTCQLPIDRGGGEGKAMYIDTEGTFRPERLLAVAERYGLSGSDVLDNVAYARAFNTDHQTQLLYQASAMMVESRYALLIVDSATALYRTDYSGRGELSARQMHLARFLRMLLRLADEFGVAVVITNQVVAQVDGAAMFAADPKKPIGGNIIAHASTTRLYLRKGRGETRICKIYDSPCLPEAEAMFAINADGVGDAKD
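material = hRad51 filaments on single-stranded DNA | reagent = Donor/quencher-labelled 47-bp dsDNA substrate | compound = 10 µM final, single point | schedule = strand-exchange reaction 15 min at room temperature | measured by = fluorescein emission 520 nm, excitation 485 nm | read-out basis = % inhibition versus plate control and blank means | benchmarks = plate controls and plate blanks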
p97 ATPase inh = inhibitors of human p97 ATPase. inhibition, % at 8 µM. recombinant p97 ATPase, Kinase-Glo ATP luminescence, 3 h. P55072. 220,000 compounds, 0.42% hits; in the data active means inhibition above about 15%;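 further: 0% = DMSO vehicle and 100% = wells lacking enzyme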
ABCB1 inh = blocks JC-1 efflux by human ABCB1 transporter. P08183. CCRF-Adr cells, flow cytometry. inhibition, % at 6.6 µM. 190,000 compounds, 0.067% hits. AID 1326; in the data active means inhibition above about 40%;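 further: 0% = vehicle and 100% = reference inhibitor; higher value means more JC-1 retained so stronger ABCB1 efflux block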
ABCB6 inh 2 = inhibitors of human ABC transporter ABCB6. K562-ABCB6 porphyrin accumulation, flow cytometry, 1 h; active compounds read low. fluorescence ratio to DMSO, % at 10 µM. 360,000 compounds, 0.19% hits;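 active means fluorescence ratio to DMSO below 75%, the collection mean minus 3 SD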;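 further: signal is porphyrin accumulated inside mitochondria; 100% equals median channel fluorescence of DMSO control wells; lower ratio means ABCB6 inhibition with less porphyrin fluorescence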
HSV augment = HSV replication enhancement | HSV replication augmentation in cells, fold increase | maximum fold increase | 220,000 compounds, 0.005% hits | AID 1956; in the data active means maximum fold increase above about 1.5; tested in PC3 cells
ABCB6 inh CP1 = human ABCB6 transporter inhibition; K562-ABCB6 porphyrin accumulation, flow cytometry, 1 h; active compounds read low; ratio response (% of DMSO), % at 10 µM; shares compounds with ABCB6 inh 2; 700 tested, under 10 active;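 active means repeat-averaged ratio response below 75% of DMSO, the collection mean minus 3 SD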;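 further: median porphyrin fluorescence at 575 nm with 488 nm excitation from mitochondria; lower ratio means less porphyrin signal so ABCB6 inhibition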
An asterisk follows results filed as active. The list is not random: actives were taken first. Their share in the collection is about 0.55%.

`CC(=O)Nc1cc(-c2cccc(F)c2)cn2c(-c3ccccc3)cnc12` gave ABCB6 inh 2 97.
For CS(=O)(=O)Nc1cccc(NC(=O)C2Cc3c(-c4cccc(C(N)=O)c4)ccnc3O2)c1 (centres undefined) the results were ABCB6 inh 2 61* and ABCB6 inh CP1 100.
`O=C(CCc1nc(-c2ccccc2Cl)no1)NC1CCCCC1` gave ABCB6 inh 2 73* and ABCB6 inh CP1 99.
Screening O=C(c1ccc(Br)cc1)N1CCCC1 returned ABCG2 block 14, Rad51 HR inh -3, p97 ATPase inh -2, ABCB1 inh 0, ABCB6 inh 2 96 and HSV augment inactive.
`OC(c1cccc(Cl)c1)c1ncc(-c2cccc3ccccc23)[nH]1` (centres undefined) gave ABCB6 inh 2 95.
`CCOc1ccccc1-c1c2cc(O)c(=O)cc-2oc2cc(O)c(O)cc12` gave ABCG2 block -6, Rad51 HR inh -74, p97 ATPase inh 4, ABCB1 inh 0 and ABCB6 inh 2 139.
Screening CC(=O)Nc1ccc(S(=O)(=O)NC(C)C(=O)OCC(=O)Nc2ccc(F)cc2Cl)cc1 (centres undefined) returned ABCB6 inh 2 100.
Cc1onc(-c2ccccc2Cl)c1C(=O)NCC1CCCO1 (centres undefined) was read as ABCG2 block 4, Rad51 HR inh 3, p97 ATPase inh 5, ABCB1 inh 1, ABCB6 inh 2 74*, HSV augment inactive and ABCB6 inh CP1 101.
Screening CC1CCCCN1C(=O)CCC(=O)Nc1nnc(C2CCCCC2)s1 (centres undefined) returned ABCB6 inh 2 20* and ABCB6 inh CP1 102.
`c1ccc(NC2=Nc3cccc4cccc2c34)cc1` gave ABCG2 block 7, Rad51 HR inh -20, p97 ATPase inh 7, ABCB1 inh 0, ABCB6 inh 2 100 and HSV augment inactive.
`N#Cc1cccc(NC(=O)N2CCC(c3nc4c(nnn4Cc4cccc(Cl)c4)c(=O)[nH]3)CC2)c1` gave ABCG2 block -2, Rad51 HR inh 0, p97 ATPase inh 13, ABCB1 inh 0, ABCB6 inh 2 90, HSV augment inactive and ABCB6 inh CP1 98.
`COc1ccccc1CC1CC(=O)N(c2ccc([N+](=O)[O-])cc2)C1=O` (centres undefined) gave ABCB6 inh 2 95.
Screening COc1ccc2cc(C(=O)NCC(=O)O)sc(=O)c2c1OC returned ABCG2 block 6, p97 ATPase inh 4, ABCB1 inh 1 and ABCB6 inh 2 89.
`CCc1cc(C(=O)N/N=C/c2ccc(OC)cc2)c2ccccc2n1` gave ABCB6 inh 2 101.
Screening CN(C)C1=NC[C@H](Cc2ccccc2)N1CC1CCCC1 returned ABCB6 inh 2 72* and ABCB6 inh CP1 98.
NS(=O)(=O)c1ccc(NC(=O)CN2CCc3ccccc3C2)cc1 was read as ABCB6 inh 2 73* and ABCB6 inh CP1 99.
Screening CCCCN(C)c1c(C)nc2ccc(C(=O)NCCCn3ccnc3)cn12 returned ABCB6 inh 2 77.
For CCOC(=O)C1CCN(S(=O)(=O)c2cn(C)c(=O)n(C)c2=O)CC1 the results were ABCG2 block 3, Rad51 HR inh -2, p97 ATPase inh 2, ABCB1 inh 0, ABCB6 inh 2 101 and HSV augment inactive.
CCOC(=O)Cc1nnc(NC(=O)C(CC)Sc2nnc3c4ccccc4n(C)c3n2)s1 (centres undefined) was read as ABCG2 block 6, Rad51 HR inh -3, p97 ATPase inh 1, ABCB1 inh 2, ABCB6 inh 2 74*, HSV augment inactive and ABCB6 inh CP1 100.
O=C(NCC(F)(F)F)c1[nH]c(C(F)(F)F)nc1-c1ccccc1 was read as ABCB6 inh 2 99.
For COc1ccc(OC)c(NC(=O)C2CC(=O)N(CCc3ccc(F)cc3)C2)c1 (centres undefined) the results were ABCB6 inh 2 48* and ABCB6 inh CP1 100.
